{"source": "ChEMBL document CHEMBL1132342", "about": "“Novel hypotensive agents from Verbesina caracasana. 6. Synthesis and pharmacology of caracasandiamide” (1999)", "key": {"Rattus norvegicus [1]": {"system": "Rattus norvegicus", "test": "Change in systolic blood pressure after iv administration of 2.5 mg/kg in anesthetized rats", "type": "functional, Artery"}, "Rattus norvegicus [2]": {"system": "Rattus norvegicus", "test": "Change in heart rate after iv administration of 2.5 ug/kg in anesthetized rats"}, "Rattus norvegicus [3]": {"system": "Rattus norvegicus", "test": "Maximum rate of rise of the left ventricular isovolumetric pressure was measured after iv administration of 2.5 mg/kg in anesthetized rats; ratio given for dP/dt", "type": "functional, Heart left ventricle"}, "Rattus norvegicus [4]": {"system": "Rattus norvegicus", "test": "Change in diastolic blood pressure after iv administration of 2.5 ug/kg in anesthetized rats"}, "Rattus norvegicus [5]": {"system": "Rattus norvegicus", "test": "Change in heart rate after iv administration of 1 mg/kg in anesthetized rats", "type": "functional"}, "Rattus norvegicus [6]": {"system": "Rattus norvegicus", "test": "Change in systolic blood pressure after iv administration of 1 mg/kg in anesthetized rats", "type": "functional, Artery"}, "Rattus norvegicus [7]": {"system": "Rattus norvegicus", "test": "Change in diastolic blood pressure after iv administration of 1 mg/kg in anesthetized rats", "type": "functional, Artery"}, "Rattus norvegicus [8]": {"system": "Rattus norvegicus", "test": "Maximum rate of rise of the left ventricular isovolumetric pressure was measured after iv administration of 1 mg/kg in anesthetized rats", "type": "functional, Heart left ventricle"}, "Rattus norvegicus [9]": {"system": "Rattus norvegicus", "test": "Maximum rate of rise of the left ventricular isovolumetric pressure was measured after iv administration of 25 uM/kg in anesthetized rats; ratio given for dP/dt", "type": "functional, Heart left ventricle"}, "Rattus norvegicus [10]": {"system": "Rattus norvegicus", "test": "Change in diastolic blood pressure after iv administration of 25 uM/kg in anesthetized rats", "type": "functional, Artery"}, "Rattus norvegicus [11]": {"system": "Rattus norvegicus", "test": "Change in systolic blood pressure after iv administration of 25 uM/kg in anesthetized rats", "type": "functional, Artery", "summary_of_the_method": "(§1)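 Doses were 4.12 µM/kg (two agents), guanethidine 25, clonidine 0.108, hexamethonium 12, reserpine 8, papaverine 5 and histamine […]. Peak changes in systolic BP or HR were recorded.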"}, "Rattus norvegicus [12]": {"system": "Rattus norvegicus", "test": "Change in heart rate after iv administration of 25 uM/kg in anesthetized rats", "type": "functional"}, "Rattus norvegicus [13]": {"system": "Rattus norvegicus", "test": "Change in diastolic blood pressure after iv administration of 12 uM/kg in anesthetized rats", "type": "functional, Artery"}, "Rattus norvegicus [14]": {"system": "Rattus norvegicus", "test": "Change in heart rate after iv administration of 12 uM/kg in anesthetized rats", "type": "functional"}, "Rattus norvegicus [15]": {"system": "Rattus norvegicus", "test": "Change in systolic blood pressure after iv administration of 12 uM/kg in anesthetized rats", "type": "functional, Artery", "summary_of_the_method": "as §1"}, "Rattus norvegicus [16]": {"system": "Rattus norvegicus", "test": "Maximum rate of rise of the left ventricular isovolumetric pressure was measured after iv administration of 12 uM/kg in anesthetized rats", "type": "functional, Heart left ventricle"}, "Rattus norvegicus [17]": {"system": "Rattus norvegicus", "test": "Change in diastolic blood pressure after iv administration of 0.625 mg/kg in anesthetized rats", "type": "functional, Artery"}, "Rattus norvegicus [18]": {"system": "Rattus norvegicus", "test": "Change in systolic blood pressure after iv administration of 0.625 ug/kg in anesthetized rats"}, "Rattus norvegicus [19]": {"system": "Rattus norvegicus", "test": "Change in heart rate after iv administration of 0.625 ug/kg in anesthetized rats"}, "Rattus norvegicus [20]": {"system": "Rattus norvegicus", "test": "Maximum rate of rise of the left ventricular isovolumetric pressure was measured after iv administration of 0.625 mg/kg in anesthetized rats", "type": "functional, Heart left ventricle"}, "Rattus norvegicus [21]": {"system": "Rattus norvegicus", "test": "Maximum rate of rise of the left ventricular isovolumetric pressure was measured after iv administration of 5 uM/kg in anesthetized rats; ratio given for dP/dt", "type": "functional, Heart left ventricle"}, "Rattus norvegicus [22]": {"system": "Rattus norvegicus", "test": "Change in heart rate after iv administration of 5 uM/kg in anesthetized rats", "type": "functional", "summary_of_the_method": "as §1"}, "Rattus norvegicus [23]": {"system": "Rattus norvegicus", "test": "Change in systolic blood pressure after iv administration of 5 uM/kg in anesthetized rats", "type": "functional, Artery"}, "Rattus norvegicus [24]": {"system": "Rattus norvegicus", "test": "Change in diastolic blood pressure after iv administration of 5 uM/kg in anesthetized rats", "type": "functional, Artery"}, "Rattus norvegicus [25]": {"system": "Rattus norvegicus", "test": "Change in diastolic blood pressure after iv administration of 8 uM/kg in anesthetized rats", "type": "functional, Artery"}, "Rattus norvegicus [26]": {"system": "Rattus norvegicus", "test": "Maximum rate of rise of the left ventricular isovolumetric pressure was measured after iv administration of 8 uM/kg in anesthetized rats; ratio given for dP/dt", "type": "functional, Heart left ventricle"}, "Rattus norvegicus [27]": {"system": "Rattus norvegicus", "test": "Change in heart rate after iv administration of 8 uM/kg in anesthetized rats", "type": "functional", "summary_of_the_method": "as §1"}, "Rattus norvegicus [28]": {"system": "Rattus norvegicus", "test": "Change in systolic blood pressure after iv administration of 8 uM/kg in anesthetized rats", "type": "functional, Artery"}}}
{"smiles": "CC(=O)OCC[N+](C)(C)C", "note": "[ACETYLCHOLINE]", "values": [{"measurement": "BP", "setting": "Rattus norvegicus [1]", "result": -25, "unit": "mmHg"}, {"measurement": "Heart rate", "setting": "Rattus norvegicus [2]", "result": -27, "unit": "beats min-1"}, {"measurement": "dP/dt", "setting": "Rattus norvegicus [3]", "result": -4451, "unit": "mmHg s-1"}, {"measurement": "BP", "setting": "Rattus norvegicus [4]", "result": -31, "unit": "mmHg"}]}
{"smiles": "CNC[C@H](O)c1ccc(O)c(O)c1", "note": "[EPINEPHRINE]", "values": [{"measurement": "Heart rate", "setting": "Rattus norvegicus [5]", "result": 41, "unit": "beats min-1"}, {"measurement": "BP", "setting": "Rattus norvegicus [6]", "result": 25, "unit": "mmHg"}, {"measurement": "BP", "setting": "Rattus norvegicus [7]", "result": 16, "unit": "mmHg"}, {"measurement": "dP/dt", "setting": "Rattus norvegicus [8]", "result": 8416, "unit": "mmHg s-1"}]}
{"smiles": "N=C(N)NCCN1CCCCCCC1", "note": "[GUANETHIDINE]", "values": [{"measurement": "dP/dt", "setting": "Rattus norvegicus [9]", "result": -1090, "unit": "mmHg s-1"}, {"measurement": "BP", "setting": "Rattus norvegicus [10]", "result": -22, "unit": "mmHg"}, {"measurement": "BP", "setting": "Rattus norvegicus [11]", "result": -29, "unit": "mmHg"}, {"measurement": "Heart rate", "setting": "Rattus norvegicus [12]", "result": -24, "unit": "beats min-1"}]}
{"smiles": "C[N+](C)(C)CCCCCC[N+](C)(C)C.[Cl-].[Cl-]", "note": "[HEXAMETHONIUM CHLORIDE]", "values": [{"measurement": "BP", "setting": "Rattus norvegicus [13]", "result": -40, "unit": "mmHg"}, {"measurement": "Heart rate", "setting": "Rattus norvegicus [14]", "result": -46, "unit": "beats min-1"}, {"measurement": "BP", "setting": "Rattus norvegicus [15]", "result": -48, "unit": "mmHg"}, {"measurement": "dP/dt", "setting": "Rattus norvegicus [16]", "result": -4421, "unit": "mmHg s-1"}]}
{"smiles": "CC(C)NCC(O)c1ccc(O)c(O)c1", "note": "(configuration not stated) [ISOPROTERENOL]", "values": [{"measurement": "BP", "setting": "Rattus norvegicus [17]", "result": -31, "unit": "mmHg"}, {"measurement": "BP", "setting": "Rattus norvegicus [18]", "result": -20, "unit": "mmHg"}, {"measurement": "Heart rate", "setting": "Rattus norvegicus [19]", "result": 46, "unit": "beats min-1"}, {"measurement": "dP/dt", "setting": "Rattus norvegicus [20]", "result": 9844, "unit": "mmHg s-1"}]}
{"smiles": "NC[C@H](O)c1ccc(O)c(O)c1", "note": "[NOREPINEPHRINE]", "values": [{"measurement": "Heart rate", "setting": "Rattus norvegicus [5]", "result": 28, "unit": "beats min-1"}, {"measurement": "BP", "setting": "Rattus norvegicus [6]", "result": 43, "unit": "mmHg"}, {"measurement": "BP", "setting": "Rattus norvegicus [7]", "result": 25, "unit": "mmHg"}, {"measurement": "dP/dt", "setting": "Rattus norvegicus [8]", "result": 5564, "unit": "mmHg s-1"}]}
{"smiles": "COc1ccc(Cc2nccc3cc(OC)c(OC)cc23)cc1OC", "note": "[PAPAVERINE]", "values": [{"measurement": "dP/dt", "setting": "Rattus norvegicus [21]", "result": -1204, "unit": "mmHg s-1"}, {"measurement": "Heart rate", "setting": "Rattus norvegicus [22]", "result": -18, "unit": "beats min-1"}, {"measurement": "BP", "setting": "Rattus norvegicus [23]", "result": -20, "unit": "mmHg"}, {"measurement": "BP", "setting": "Rattus norvegicus [24]", "result": -15, "unit": "mmHg"}]}
{"smiles": "COC(=O)[C@H]1[C@H]2C[C@@H]3c4[nH]c5cc(OC)ccc5c4CCN3C[C@H]2C[C@@H](OC(=O)c2cc(OC)c(OC)c(OC)c2)[C@@H]1OC", "note": "[RESERPINE]", "values": [{"measurement": "BP", "setting": "Rattus norvegicus [25]", "result": -29, "unit": "mmHg"}, {"measurement": "dP/dt", "setting": "Rattus norvegicus [26]", "result": -1438, "unit": "mmHg s-1"}, {"measurement": "Heart rate", "setting": "Rattus norvegicus [27]", "result": -51, "unit": "beats min-1"}, {"measurement": "BP", "setting": "Rattus norvegicus [28]", "result": -35, "unit": "mmHg"}]}
